Only some compounds are listed: those with a hit (about 2.5% of all), similar ones and a draw of the others.
HTRA1 inhibitor – HTRA1 (human) protease inhibition; recombinant HTRA1, FP-rhodamine activity-based probe, fluorescence polarization; inhibition, % at 5.96 µM; actives 0.5% (n = 340,000); AID 504803; Q92743; in the data active = inhibition above about 36%;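 note: 0% = enzyme with DMSO and 100% = wells lacking enzyme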
PRMT1 FP inh – PRMT1 (human) inhibition, primary screen. recombinant PRMT1, activity-based probe fluorescence polarization. inhibition, % at 2.79 µM. actives 1.3% (n = 370,000);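 active = inhibition above about 21% made by adding two undisclosed values, limit read from the data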
TCR-CD3 inh – human TCR-CD3 binding inhibition | TAMRA-labeled TCR probe fluorescence, biochemical | inhibition, % at 9.4 µM | actives 0.37% (n = 360,000); in the data active = inhibition above about 19%;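 note: recombinant mutant TCR 2C K166C tagged with TAMRA read by polarization; 0% = receptor in buffer alone and 100% = receptor with positive control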
SIAE primary – human SIAE inhibition, primary screen | Q9HAT2 | SIAE FP-Rh probe binding, fluorescence polarization | inhibition, % at 9.66 µM | actives 0.69% (n = 370,000);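 active = inhibition above a cutoff: mean of compounds within the control limits plus 3 SD of those, cut at about 17% in these data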;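 note: 0% = plate median of compound wells and 100% = probe without SIAE protein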
Target sequence (Q9HAT2 whole entry, looked up): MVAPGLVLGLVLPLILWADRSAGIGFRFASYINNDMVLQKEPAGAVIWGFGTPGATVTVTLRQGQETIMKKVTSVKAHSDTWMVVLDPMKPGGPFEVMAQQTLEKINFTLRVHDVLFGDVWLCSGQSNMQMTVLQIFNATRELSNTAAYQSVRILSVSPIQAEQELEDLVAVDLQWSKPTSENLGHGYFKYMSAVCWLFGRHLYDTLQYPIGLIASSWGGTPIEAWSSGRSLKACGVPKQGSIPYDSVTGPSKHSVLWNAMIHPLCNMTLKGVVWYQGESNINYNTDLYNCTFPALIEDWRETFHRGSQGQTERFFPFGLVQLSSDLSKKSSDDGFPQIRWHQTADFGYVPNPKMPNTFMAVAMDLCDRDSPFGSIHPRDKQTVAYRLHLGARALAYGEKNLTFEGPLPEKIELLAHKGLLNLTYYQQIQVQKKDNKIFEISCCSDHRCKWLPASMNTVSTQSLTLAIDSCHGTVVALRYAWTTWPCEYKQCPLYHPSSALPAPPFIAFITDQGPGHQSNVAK
ABHD4 inh – inhibits mouse alpha/beta hydrolase domain 4; Q8VD66; purified mABHD4, FP-Rh probe fluorescence polarization; inhibition, % at 8.92 µM; actives 0.54% (n = 370,000); AID 720543;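 active = inhibition exceeding the mean over every tested compound plus 3 SD, cut at about 30% in these data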;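 note: 0% = plate median of compound wells and 100% = S159A mutant with DMSO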
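Material: mouse ABHD4 enzyme, wild type; Benchmarks: S159A mutant high control, sample median low control; Buffer or medium: HEPES pH 7.0, NaCl, Pluronic buffer; Signal: fluorescence polarization; Read-out: percent inhibition of probe binding, normalized to plate controls; Timing: pre-incubation 45 min, probe exposure 60 min, at 25 °C; Dosing: 8.92 µM, single dose.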
SIAE inh conf – human SIAE inhibition, confirmation | inhibition, % at 9.66 µM | actives 13% (n = 2,300) | shares compounds with SIAE primary | AID 1117263 | SIAE FP-Rh activity-based probe, fluorescence polarization;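 active = mean inhibition of the replicates above the hit cutoff set in the primary screen, cut at about 17% in these data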;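 note: 0% = SIAE with DMSO and probe and 100% = probe without SIAE; inhibitors lower polarization as more probe stays unbound to SIAE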
* = called active by the depositor; . = no result given.

SMILES	HTRA1 inhibitor	PRMT1 FP inh	TCR-CD3 inh	SIAE primary	ABHD4 inh	SIAE inh conf
Cc1ccc(NC(=S)NNC(=S)Nc2ccc(C)cc2C)cc1	-6.6	4.8	-2.5	18.3*	10.7	5.2
CCOC(=O)c1c(NC(=O)CSc2nnnn2-c2ccccc2)sc2c1CCC(C)C2 (stereo unspecified)	-4.3	1.0	-2.4	1.5	8.3	.
O=C(N/N=C/c1ccc(O)cc1O)c1ccc(NC(=O)C2CCCCC2)cc1	-17.6	1.7	12.2	26.0*	11.8	2.8
Cc1[nH]c2ccccc2c1/C=N/Nc1nc2ccccc2[nH]1	.	-5.6	-1.5	32.3*	24.2	36.8*
COc1cccc(CN2C(=O)c3ccccc3S2(=O)=O)c1	-2.6	0.9	-5.0	17.4*	-7.0	-0.7
O=C(COC(=O)c1ccccc1SCC(=O)N1CCCC1)Nc1ccc(OC(F)F)cc1	2.1	19.1	2.5	19.8*	-7.3	1.3
NC(=O)c1ncn([C@@H]2O[C@H](C(=O)N3CCN(Cc4ccccn4)CC3)[C@@H](O)[C@H]2O)n1	.	-3.3	1.9	12.1	-0.7	.
CC(OC(=O)Cc1c[nH]c2ccccc12)C(=O)Nc1ccccc1[N+](=O)[O-] (stereo unspecified)	-5.8	0.6	5.0	2.0	-2.6	.
CCCn1nnc(NC(=O)/C=C/c2ccco2)n1	1.9	1.2	11.7	3.2	-1.2	.
C=CCn1c(SCC(=O)Nc2cccc(S(N)(=O)=O)c2)nnc1C1CCCCC1	0.7	2.9	-1.9	4.7	-0.9	.
CCn1c2ccccc2n2c(=O)c(=O)n(CC(=O)Nc3ccc(C(C)C)cc3)nc12	10.3	-1.4	-1.8	-1.4	2.5	.
O=C(Nc1ccc2c(c1)C(=O)NC2=O)c1ccc2ncsc2c1	-3.5	2.7	5.6	-8.0	-4.4	.
C/C(=N\Nc1cc(-c2ccccc2)nc(-c2ccccc2)n1)c1ccc(O)c(C)c1	-2.9	2.0	-5.4	19.4*	-38.8	-12.5
CC1=NN(c2ccc(C(=O)O)c(N)c2)C(=O)C1	3.9	9.9	0.4	17.6*	18.4	3.1
c1csc(C2=Nn3c(nnc3-c3ccncc3)SC2)c1	2.7	-5.0	-9.5	18.8*	2.3	-0.8
Cc1ccc(NC(=S)N/N=C/c2c(C)[nH]c3ccccc23)cc1	31.5	1.0	2.8	37.6*	17.7	38.4*
Cc1nn(CC(=O)N2CCN(S(=O)(=O)c3ccccc3)CC2)c(C)c1[N+](=O)[O-]	0.8	-3.7	5.0	17.7*	-0.6	1.6
CN(CC(=O)Nc1ccc(OC(F)(F)F)cc1)C(=O)c1ccccc1SCC(=O)N1CCCC1	-8.6	-1.1	0.1	-4.0	-5.8	.
Cc1ccc2nc(-c3ccc(NC(=O)CN(c4ccccc4C)S(C)(=O)=O)cc3)sc2c1	-21.9	-2.6	5.8	-9.1	-7.2	.
O=C(N/N=C/c1sc(=O)[nH]c1-[n+]1ccccc1)c1ccccc1[O-]	6.8	-1.0	3.0	8.3	9.0	.
Cc1ccc(NC(=O)COC(=O)CCc2ccccc2)c(Cl)c1	-5.6	-0.8	-1.6	22.5*	4.6	1.9
Cc1cc(N/N=C/c2ccc(O)c(C)c2O)nc(-c2ccccc2O)n1	19.4	1.1	2.9	35.7*	-21.7	2.5
COc1ccccc1N=C1NC(=O)/C(=C/c2ccc(N(C)C)cc2)S1	4.1	-11.8	-5.1	-3.0	-2.6	.
Fc1ccc(CSc2ncnc3scc(-c4ccccc4)c23)cc1	-22.4	4.4	-7.3	-8.2	-17.3	.
NS(=O)(=O)c1ccc(N=Nc2c(O)ccc3ccccc23)cc1	11.4	-9.2	4.1	13.2	4.1	.
SMILES	HTRA1 inhibitor	PRMT1 FP inh	TCR-CD3 inh	SIAE primary	ABHD4 inh	SIAE inh conf
Cc1ccccc1C(=O)/C=C1\NC(=O)CS1	0.7	-1.4	-2.8	17.3*	-0.3	2.1
CCOC(=O)N1CCN(C(=O)COc2cccc3c2CCN(CC)C3=O)CC1	-3.2	4.4	-3.5	19.8*	1.6	-1.4
COc1ccc(C(=O)NNC(=S)NC(=O)c2ccc(OC)cc2)cc1	3.6	-4.3	10.6	4.7	2.6	.
CCCn1c(=O)[nH]c(=O)c2c1nc(-c1ccc(OC)c(Br)c1)n2CCOC	-2.9	-3.9	-1.2	20.9*	-7.6	-16.8
O=C1C2C3C=CC(C4CC34)C2C(=O)N1/N=C/c1ccc(-c2ccc(F)cc2[N+](=O)[O-])o1 (stereo unspecified)	9.9	2.0	-2.8	-2.5	2.5	.
CCNc1nc(NC(C)C)nc(N(C#N)C(C)C(=O)N(C)C)n1 (stereo unspecified)	-0.7	-0.3	-5.0	1.2	8.1	.
CN(C)Cc1c(O)ccc2c(=O)c(-c3ccc(Cl)cc3)coc12	3.1	-1.0	9.8	-4.2	2.3	.
O=C(Cn1cnnn1)NCc1ccccc1	-4.0	-1.7	7.3	-2.8	1.5	.
Cc1nc2c3ccccc3nc(NNC(=O)CCC(=O)N3CCCC(C)C3)n2n1 (stereo unspecified)	4.8	-1.7	10.4	19.1*	5.0	1.4
CCCN1CCN(C(=O)c2oc3c(Cl)cccc3c2C)CC1	-7.1	2.3	-5.0	3.1	5.2	.
N#Cc1cc(-c2ccccc2)cnc1Sc1ccccc1	-5.8	-3.4	2.8	-6.6	-3.2	.
Cc1sc(NC(=O)CSc2nc(N)cc(N)n2)c(C#N)c1C	-3.7	-0.6	-3.8	-2.7	-2.5	.
CCCCNC(=O)O[C@H]1CC[C@@]23CCCN2C(=O)CCC[C@H]3[C@H]1C	.	-1.9	.	4.8	3.5	.
COc1ccc(CCNC(=O)C/C(C)=N/NC(=O)c2ccc([N+](=O)[O-])cc2Cl)cc1OC	-0.9	-1.1	-7.5	17.2*	-4.4	6.3
CCN(CC)c1ccc(C=Nc2ccc(C)cc2)c(O)c1	-4.6	1.1	7.7	-3.9	9.7	.
COc1ccc(C(=O)NCc2ncccc2C)cc1OC1CCN(C(C)=O)CC1	3.4	-0.7	3.9	1.2	2.2	.
CCOc1cc(C(N)=O)cc(Cl)c1OCC	0.1	-3.5	0.1	17.2*	-1.6	1.5
COc1ccccc1C1CC(c2ccco2)=NN1c1ccccc1 (stereo unspecified)	9.6	1.5	2.1	17.2*	2.6	-1.6
C=CCOc1ccccc1CNc1ccccc1C	9.3	-3.7	-2.8	19.7*	9.5	2.4
CCOC(=O)C1=C(c2ccccc2)NC(=O)NC1c1ccc(O)c(OCC)c1 (stereo unspecified)	7.7	-2.1	2.9	18.7*	3.1	-0.6
COC(=O)[C@@H]1C[C@@]2(c3ccccc3)c3ccccc3N(S(=O)(=O)c3ccccc3)[C@H]2N1C(=O)CNC/C=C(\C)CCC=C(C)C	.	0.3	.	3.9	17.4	.
O=C1C(Cl)=C(N2CCCCC2)C(=O)N1c1ccccc1Cl	-7.5	17.1	-0.4	13.9	4.9	.
COc1ccccc1NC(=O)Nc1nc(CC(=O)Nc2ccc(N(C)C)cc2)cs1	20.8	-0.7	-1.1	27.0*	23.5	0.1

Assay outcomes as filed in PubChem BioAssay.
